Test results published in ChEMBL document CHEMBL1126205, “Novel spirosuccinimides with incorporated isoindolone and benzisothiazole 1,1-dioxide moieties as aldose reductase inhibitors and antihyperglycemic agents” (1992).
Values joined by “and” are separate entries in the source; they are usually repeats but may differ in a detail not shown here. Equal entries are not always repeated. Active and inactive are the calls of the source. No cut-off for these calls is given here.

Key:
Rattus norvegicus [1] = assay: In vivo galactitol inhibitory activity measured by its ability to inhibit galactitol accumulation in sciatic nerve at 46 mg/Kg/day; NS=Not significant (% Inhibition); type: functional, organism-based
In short: (§1)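 Rats (n = 6) fed 20% galactose for 4 days, with compound given in the diet at the stated daily dose. Galactitol accumulation was measured in lens, sciatic nerve and diaphragm, and % inhibition was taken versus the nontreated group. Means are from three to eight drug-treated tissue samples. Dunnett's multiple comparison test was applied, with p > 0.05 reported as not significant.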

Rattus norvegicus [2] = assay: In vivo galactitol inhibitory activity measured by its ability to inhibit galactitol accumulation in lens at 46 mg/Kg/day; type: functional; details: Lens of camera-type eye
In short: (§2)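 Rats (n = 6) fed 20% galactose for 4 days, with compound given in the diet at the stated mg/kg per day. Galactitol accumulation in lens, sciatic nerve or diaphragm is scored as percent inhibition versus the non-treated group, as means of 3–8 drug-treated tissue samples. Dunnett's multiple comparison test applies; NS means p > 0.05.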

Rattus norvegicus [3] = assay: In vivo galactitol inhibitory activity measured by its ability to inhibit galactitol accumulation in diaphragm at 46 mg/Kg/day; NS=Not significant (% Inhibition); type: functional, organism-based; in short: as §2
Rattus norvegicus [4] = assay: In vivo galactitol inhibitory activity measured by its ability to inhibit galactitol accumulation in sciatic nerve at 4 mg/Kg/day; NS=Not significant (% Inhibition); type: functional, organism-based; in short: as §1
Mus musculus [5] = assay: Antihyperglycemic activity measured as percent decrease in mice plasma glucose at 100 mg/Kg/day; type: functional
In short: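 Male db/db (C57BL/KsJ) mice, 4–6 per group, dosed at 100 mg/kg per day. Plasma glucose of the drug-treated group is expressed as percent decrease relative to a vehicle-treated control group. Values are mean ± SE, with p < 0.05 marked.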

Rattus norvegicus [6] = assay: In vivo galactitol inhibitory activity measured by its ability to inhibit galactitol accumulation in diaphragm at 4 mg/Kg/day; NS=Not significant (% Inhibition); type: functional, organism-based; in short: as §2
Rattus norvegicus [7] = assay: In vivo galactitol inhibitory activity measured by its ability to inhibit galactitol accumulation in lens at 4 mg/Kg/day; NS=Not significant (% Inhibition); type: functional, organism-based; details: Lens of camera-type eye; in short: as §2
[8] = molecular target: Aldo-keto reductase family 1 member B1 (Bos taurus) (UniProt P16116); assay: In vitro aldose reductase inhibitory activity measured by NADPH-dependent inhibition of glyceraldehyde reduction in a partially purified bovine lens preparation at 10E-6 M
In short: (§3)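 Aldose reductase partially purified from bovine lens. Inhibition of NADPH-dependent glyceraldehyde reduction is measured at the single stated concentration and reported as percent inhibition, the mean of two determinations.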

Rattus norvegicus [9] = assay: In vivo galactitol inhibitory activity measured by its ability to inhibit galactitol accumulation in diaphragm at 9 mg/Kg/day; type: functional; in short: as §2
Rattus norvegicus [10] = assay: In vivo galactitol inhibitory activity measured by its ability to inhibit galactitol accumulation in sciatic nerve at 6 mg/Kg/day; type: functional; in short: as §1
Rattus norvegicus [11] = assay: In vivo galactitol inhibitory activity measured by its ability to inhibit galactitol accumulation in lens at 3 mg/Kg/day; NS=Not significant (% Inhibition); type: functional, organism-based; details: Lens of camera-type eye; in short: as §2
Rattus norvegicus [12] = assay: In vivo galactitol inhibitory activity measured by its ability to inhibit galactitol accumulation in lens at 9 mg/Kg/day; NS=Not significant (% Inhibition); type: functional, organism-based; details: Lens of camera-type eye; in short: as §1
Rattus norvegicus [13] = assay: In vivo galactitol inhibitory activity measured by its ability to inhibit galactitol accumulation in sciatic nerve at 3 mg/Kg/day; NS=Not significant (% Inhibition); type: functional, organism-based; in short: as §1
Rattus norvegicus [14] = assay: In vivo galactitol inhibitory activity measured by its ability to inhibit galactitol accumulation in lens at 6 mg/Kg/day; NS=Not significant (% Inhibition); type: functional, organism-based; details: Lens of camera-type eye; in short: as §2
[15] = molecular target: Aldo-keto reductase family 1 member B1 (Bos taurus) (UniProt P16116); assay: In vitro aldose reductase inhibitory activity measured by NADPH-dependent inhibition of glyceraldehyde reduction in a partially purified bovine lens preparation at 10E-7 M; in short: as §3
Rattus norvegicus [16] = assay: In vivo galactitol inhibitory activity measured by its ability to inhibit galactitol accumulation in diaphragm at 6 mg/Kg/day; type: functional; in short: as §2
Rattus norvegicus [17] = assay: In vivo galactitol inhibitory activity measured by its ability to inhibit galactitol accumulation in diaphragm at 3 mg/Kg/day; type: functional; in short: as §2
Rattus norvegicus [18] = assay: In vivo galactitol inhibitory activity measured by its ability to inhibit galactitol accumulation in sciatic nerve at 9 mg/Kg/day; type: functional; in short: as §1
Mus musculus [19] = assay: Antihyperglycemic activity measured as percent decrease in mice plasma glucose at 87 mg/Kg/day; type: functional
In short: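 Male db/db (C57BL/KsJ) mice, 4–6 per group, dosed at the stated mg/kg per day. Plasma glucose is expressed as percent decrease versus the vehicle-treated group. Values are mean ± SE.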

Rattus norvegicus [20] = assay: In vivo galactitol inhibitory activity measured by its ability to inhibit galactitol accumulation in sciatic nerve at 6 mg/Kg/day; NS=Not significant (% Inhibition); type: functional, organism-based; in short: as §1
Rattus norvegicus [21] = assay: In vivo galactitol inhibitory activity measured by its ability to inhibit galactitol accumulation in sciatic nerve at 10 mg/Kg/day; NS=Not significant (% Inhibition); type: functional, organism-based; in short: as §1
Rattus norvegicus [22] = assay: In vivo galactitol inhibitory activity measured by its ability to inhibit galactitol accumulation in diaphragm at 10 mg/Kg/day; type: functional; in short: as §2
Rattus norvegicus [23] = assay: In vivo galactitol inhibitory activity measured by its ability to inhibit galactitol accumulation in lens at 6 mg/Kg/day; type: functional, Lens of camera-type eye; details: for inhibition in vivo at 6 mg/kg/day: Rattus norvegicus, Lens of camera-type eye; in short: as §2
Rattus norvegicus [24] = assay: In vivo galactitol inhibitory activity measured by its ability to inhibit galactitol accumulation in sciatic nerve at 3 mg/Kg/day; type: functional; in short: as §1
Rattus norvegicus [25] = assay: In vivo galactitol inhibitory activity measured by its ability to inhibit galactitol accumulation in lens at 10 mg/Kg/day; type: functional; details: Lens of camera-type eye; in short: as §2
Mus musculus [26] = assay: Antihyperglycemic activity was determined by measuring percent decrease in plasma glucose at 5 mg/kg/day; type: functional
Mus musculus [27] = assay: Antihyperglycemic activity was determined by measuring percent decrease in plasma glucose at 1 mg/kg/day; type: functional
Rattus norvegicus [28] = assay: In vivo galactitol activity by measuring its ability to inhibit galactitol accumulation in diaphragm at 6 mg/Kg/day; type: functional; in short: as §2
Rattus norvegicus [29] = assay: In vivo galactitol inhibitory activity measured by its ability to inhibit galactitol accumulation in lens at 53 mg/Kg/day; type: functional, Lens of camera-type eye; in short: as §2
Rattus norvegicus [30] = assay: In vivo galactitol inhibitory activity measured by its ability to inhibit galactitol accumulation in diaphragm at 79 mg/Kg/day; type: functional; in short: as §2
Rattus norvegicus [31] = assay: In vivo galactitol inhibitory activity measured by its ability to inhibit galactitol accumulation in lens at 25 mg/Kg/day; type: functional, Lens of camera-type eye; in short: as §2
Rattus norvegicus [32] = assay: In vivo galactitol inhibitory activity measured by its ability to inhibit galactitol accumulation in sciatic nerve at 79 mg/Kg/day; type: functional; in short: as §1
Rattus norvegicus [33] = assay: In vivo galactitol inhibitory activity measured by its ability to inhibit galactitol accumulation in lens at 79 mg/Kg/day; type: functional; details: Lens of camera-type eye; in short: as §1
Rattus norvegicus [34] = assay: In vivo galactitol inhibitory activity measured by its ability to inhibit galactitol accumulation in lens at 3 mg/Kg/day; NS=Not significant; type: functional, organism-based; details: Lens of camera-type eye; in short: as §2
Rattus norvegicus [35] = assay: In vivo galactitol inhibitory activity measured by its ability to inhibit galactitol accumulation in sciatic nerve at 10 mg/Kg/day; type: functional; in short: as §1
Rattus norvegicus [36] = assay: In vivo galactitol inhibitory activity measured by its ability to inhibit galactitol accumulation in lens at 10 mg/Kg/day; NS=Not significant (% Inhibition); type: functional; details: Lens of camera-type eye; in short: as §2

## O=C(O)CN1C(=O)c2ccccc2C12CC(=O)NC2=O (centres undefined)
Rattus norvegicus [1]
  inhibition: inactive
Rattus norvegicus [2]
  inhibition in vivo at 46 mg/kg/day: 17%
Rattus norvegicus [3]
  inhibition: inactive

## CCCN1C(=O)c2cc(Cl)c(Cl)cc2C12CC(=O)NC2=O (centres undefined)
Rattus norvegicus [4]
  inhibition: inactive
Mus musculus [5]
  Decrease: <15%
Rattus norvegicus [6]
  inhibition: inactive
Rattus norvegicus [7]
  inhibition: inactive

## CN1C(=O)c2cc(-c3ccccc3)ccc2C12CC(=O)NC2=O (centres undefined)
[8]
  inhibition: 81%
Rattus norvegicus [9]
  inhibition in vivo at 9 mg/kg/day: 55%
Rattus norvegicus [10]
  inhibition in vivo at 6 mg/kg/day: 27%
Mus musculus [5]
  Decrease: <15%
Rattus norvegicus [11]
  inhibition: inactive
Rattus norvegicus [12]
  inhibition: inactive
Rattus norvegicus [13]
  inhibition: inactive
Rattus norvegicus [14]
  inhibition: inactive
[15]
  inhibition: 37%
Rattus norvegicus [16]
  inhibition in vivo at 6 mg/kg/day: 43%
Rattus norvegicus [17]
  inhibition in vivo at 3 mg/kg/day: 29%
Rattus norvegicus [18]
  inhibition in vivo at 9 mg/kg/day: 34%

## CC(C)N1C2(CC(=O)NC2=O)c2ccccc2S1(=O)=O (centres undefined)
Mus musculus [19]
  Decrease: 27%

## Cc1ccc2c(c1)C(=O)N(C)C21CC(=O)NC1=O (centres undefined)
[8]
  inhibition: 61%
Rattus norvegicus [20]
  inhibition: inactive
Mus musculus [5]
  Decrease: <15%
Rattus norvegicus [21]
  inhibition: inactive
Rattus norvegicus [11]
  inhibition: inactive
Rattus norvegicus [22]
  inhibition in vivo at 10 mg/kg/day: 47%
Rattus norvegicus [23]
  inhibition in vivo at 6 mg/kg/day: 13%
[15]
  inhibition: 26%
Rattus norvegicus [16]
  inhibition in vivo at 6 mg/kg/day: 39%
Rattus norvegicus [24]
  inhibition in vivo at 3 mg/kg/day: 20%
Rattus norvegicus [25]
  inhibition in vivo at 10 mg/kg/day: 12%
Rattus norvegicus [17]
  inhibition in vivo at 3 mg/kg/day: 27%

## Cc1oc(-c2ccccc2)nc1CCOc1ccc(CC2SC(=O)NC2=O)cc1 (centres undefined)
Mus musculus [26]
  Decrease: 52%
Mus musculus [27]
  Decrease: 40%

## CN1C(=O)c2ccc(Cl)cc2C12CC(=O)NC2=O (single isomer, unassigned; (-))
Rattus norvegicus [28]
  inhibition in vivo at 6 mg/kg/day: 24%

## CN1C(=O)c2ccc(Cl)cc2C12CC(=O)NC2=O (stereo in doubt; 32)
Rattus norvegicus [29]
  Inhibition: 69% and 92% and 90%
Rattus norvegicus [30]
  inhibition in vivo at 79 mg/kg/day: 92%
Mus musculus [5]
  Decrease: <15%
Rattus norvegicus [23]
  Inhibition: 28% and 53%
Rattus norvegicus [31]
  Inhibition: 51% and 84% and 81%
Rattus norvegicus [32]
  inhibition in vivo at 79 mg/kg/day: 80%
Rattus norvegicus [33]
  inhibition in vivo at 79 mg/kg/day: 81%

## Cc1cccc2c1C(=O)N(C)C21CC(=O)NC1=O (centres undefined)
[8]
  inhibition: 59%
Rattus norvegicus [20]
  inhibition: inactive
Rattus norvegicus [34]
  inhibition: inactive
Rattus norvegicus [35]
  Inhibition: 50%
Rattus norvegicus [35]; Rattus norvegicus, Sciatic nerve
  inhibition in vivo at 10 mg/kg/day: 63%
Rattus norvegicus [36]
  inhibition in vivo at 10 mg/kg/day: 29%
Rattus norvegicus [22]
  inhibition in vivo at 10 mg/kg/day: 69%
Rattus norvegicus [13]
  inhibition: inactive
Rattus norvegicus [23]
  inhibition in vivo at 6 mg/kg/day: 28%
[15]
  inhibition: 11%
Rattus norvegicus [16]
  inhibition in vivo at 6 mg/kg/day: 57%
Rattus norvegicus [17]
  inhibition in vivo at 3 mg/kg/day: 37%
